One test is filed under the species Sus scrofa. Nature of the test: Inhibition of calcium channel in pig carotid artery assessed as relaxation of KCl-induced tissue contraction at 1 uM to 30 mM. Format: tissue-based. The procedure, abridged:
(§1)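 Arterial strips equilibrated 90-120 min in PSS at 37 °C, pH 7.4, bubbled with 100% O₂, under ~2 g passive force (near L_0), and repeatedly contracted with 110 mM KCl (equimolar NaCl substitution) until force stabilized. Then precontracted with 110 mM KCl PSS to stable force; cumulative compound addition (1 μM to 30 mM), DMSO vehicle control. Force expressed as percent of initial maximal KCl response at each concentration.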

Test [1] in a line: Inhibition of calcium channel in pig carotid artery assessed as relaxation of KCl-induced tissue contraction. The format is tissue-based, Sus scrofa. The method, boiled down: as §1

As for `CCCCCN1C(=O)NC(c2ccccc2)C(C(=O)OCC)=C1C` (stereo not drawn), the inhibition in the test listed under Sus scrofa is 40%. Moreover, in test [1], the IC50 was 100 µM.
In the case of `CCCCCCCCCCN1C(=O)NC(c2ccccc2)C(C(=O)OCC)=C1C` (stereo not drawn), the inhibition in the test filed under Sus scrofa came out at 40%. Moreover, the IC50 in test [1] was 100 µM.
Take `COC(=O)C1=C(C)NC(C)=C(C(=O)OC)C1c1ccccc1[N+](=O)[O-]` [NIFEDIPINE]: in test [1], the half-inhibitory concentration (IC50) came to 10 µM.
As for `CCCN1C(=O)NC(c2ccccc2)C(C(=O)OCC)=C1C` (stereo not drawn), the inhibition in the test filed under Sus scrofa was 40%. Besides, the IC50 in test [1] was 100 µM.
As to `CCOC(=O)C1=C(C)N(CC)C(=O)NC1c1ccccc1` (stereo not drawn), the inhibition in the test listed under Sus scrofa came to 40%. Besides, in test [1], the IC50 was 100 µM.
For the molecule `C=CCN1C(=O)NC(c2ccccc2)C(C(=O)OCC)=C1C` (stereo not drawn), the inhibition in the test filed under Sus scrofa amounted to 40%. The IC50 in test [1] is 100 µM.
Regarding `CCCCN1C(=O)NC(c2ccccc2)C(C(=O)OCC)=C1C` (stereo not drawn), the inhibition in the test filed under Sus scrofa amounted to 40%. Besides, in test [1], the IC50 stood at 100 µM.
